T1: human ALDH1A2 (Homo sapiens, UniProt O94788)
T1 sequence (O94788 27-518): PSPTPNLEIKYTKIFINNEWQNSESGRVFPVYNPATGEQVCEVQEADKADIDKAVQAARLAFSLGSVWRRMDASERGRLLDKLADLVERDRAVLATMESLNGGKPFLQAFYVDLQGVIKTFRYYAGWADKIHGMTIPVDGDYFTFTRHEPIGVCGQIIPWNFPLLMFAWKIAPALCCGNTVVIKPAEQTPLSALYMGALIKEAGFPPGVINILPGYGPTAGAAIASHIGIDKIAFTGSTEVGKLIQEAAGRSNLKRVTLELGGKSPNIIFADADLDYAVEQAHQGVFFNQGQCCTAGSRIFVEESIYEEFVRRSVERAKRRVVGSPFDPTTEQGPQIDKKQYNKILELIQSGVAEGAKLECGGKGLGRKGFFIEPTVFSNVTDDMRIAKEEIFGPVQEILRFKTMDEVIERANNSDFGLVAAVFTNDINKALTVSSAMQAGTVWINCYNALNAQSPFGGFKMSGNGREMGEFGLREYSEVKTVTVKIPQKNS


Legend:
[1] = molecular target: T1, human ALDH1A2; experiment: Differential scanning fluorimetry; format: binding; settings: for DSF ΔTm (°C); (−) NAD: 200 μM compound, 4 μM ALDH1A2, absence of NAD, single experiment in quadruplicate
Procedure, shortened: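 Truncated human ALDH1A2 (residues 27–518) expressed in E. coli BL21Star (DE3), His-tag removed by PreScission protease, purified as a tetramer. Fluorescence read at 620 nm (ROX channel) during thermal melt, in quadruplicate. ΔTm taken against unliganded enzyme with 2% DMSO.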

[2] = molecular target: the molecule itself; experiment: crystal structure

Row | Molecule | DSF ΔTm (°C); (−) NAD [1] | other results
1 | O=C(NCCCCCCCCNC(=O)C(Cl)Cl)C(Cl)Cl [WIN18,446, reference compound] | 7.6 ± 0.17 °C | –
2 | NC(=O)c1ccc[n+]([C@@H]2O[C@H](COP(=O)([O-])OP(=O)(O)OC[C@H]3O[C@@H](n4cnc5c(N)ncnc54)[C@H](O)[C@@H]3O)[C@@H](O)[C@H]2O)c1 [NAD] | – | DSF ΔTm (°C); (+) NAD ([1]; 1 mM NAD+ alone, no inhibitor): 2.6 ± 0.04 °C
3 | CS(=O)(=O)c1ccc(-c2nn(-c3ccc(C#N)cc3)cc2C(=O)Nc2cccc(F)c2)cc1 [CM121] | 5.4 ± 0.15 °C | –
4 | human ALDH1A2 (residues 27-518) (enzyme, UniProt O94788 27-518, looked up) PSPTPNLEIKYTKIFINNEWQNSESGRVFPVYNPATGEQVCEVQEADKADIDKAVQAARLAFSLGSVWRRMDASERGRLLDKLADLVERDRAVLATMESLNGGKPFLQAFYVDLQGVIKTFRYYAGWADKIHGMTIPVDGDYFTFTRHEPIGVCGQIIPWNFPLLMFAWKIAPALCCGNTVVIKPAEQTPLSALYMGALIKEAGFPPGVINILPGYGPTAGAAIASHIGIDKIAFTGSTEVGKLIQEAAGRSNLKRVTLELGGKSPNIIFADADLDYAVEQAHQGVFFNQGQCCTAGSRIFVEESIYEEFVRRSVERAKRRVVGSPFDPTTEQGPQIDKKQYNKILELIQSGVAEGAKLECGGKGLGRKGFFIEPTVFSNVTDDMRIAKEEIFGPVQEILRFKTMDEVIERANNSDFGLVAAVFTNDINKALTVSSAMQAGTVWINCYNALNAQSPFGGFKMSGNGREMGEFGLREYSEVKTVTVKIPQKNS | – | stoichiometry N [2]: 4
